Test results taken from ChEMBL document CHEMBL3758117, “Discovery of indeno[1,2-b]quinoxaline derivatives as potential anticancer agents” (Eur J Med Chem, 2016).
pIC50: −log10 of the molar value. Activity calls are given as the source filed them. The calls are words filed in the database; no cut-off is given here.

Columns and labels:
[1] = Induction of apoptosis in human HuH7 cells assessed as upregulation of Bad expression at 1 to 10 uM after 24 hrs by Western blot analysis; format: functional, cell-based; settings: Huh-7
[2] = Induction of apoptosis in human HuH7 cells assessed as upregulation of Bax expression at 1 to 10 uM after 24 hrs by Western blot analysis; format: functional, cell-based; settings: Huh-7
Outline: (§1)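 Huh-7 cells were treated with DMSO or compound at 1, 5 and 10 μM for 24 h. Cells were lysed in NP-40 buffer with protease and phosphatase inhibitors, and protein was measured by Bradford. Lysate protein was resolved by SDS-PAGE and transferred to PVDF. Membranes were blocked in 5% milk, probed with primary antibodies for 2 h and secondary antibodies for 30 min, and detected by ECL, with β-actin as loading control.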

Huh-7 [3] = assay: Induction of apoptosis in human HuH7 cells assessed as downregulation of PARP expression at 1 to 10 uM after 24 hrs by Western blot analysis; format: functional, cell-based; outline: as §1
[4] = biological target: RAC-beta serine/threonine-protein kinase (Homo sapiens) (UniProt P31751); assay: Inhibition of AKT2 phosphorylation in human HuH7 cells at 1 to 10 uM after 24 hrs by immunoblot analysis; format: cell-based; settings: Huh-7; outline: as §1
Escherichia coli = assay: Binding affinity to Escherichia coli negative supercoiled pBR322 DNA at 10 uM after 12 hrs by ethidium bromide staining based agarose gel electrophoresis
Outline: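 Negatively supercoiled pBR322 (400 ng) in TE buffer pH 8.0 was incubated with compound at 10 μM for 12 h at room temperature. Loading buffer with sarkosyl was added. Samples were run on 1% agarose at 6 V/cm for 2.5 h in TAE pH 8.5, stained with ethidium bromide and photographed under UV.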

MDA-MB-231 = assay: Antiproliferative activity against human MDA-MB-231 cells after 72 hrs by XTT assay; format: functional, cell-based; settings: MDA-MB-231, 72 h
Outline: (§2)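 Cells kept as monolayers in DMEM with 10% FBS, penicillin, streptomycin and amphotericin at 37°C, 5% CO2. Seeded at 5 x 10³ cells/well and exposed to compound for 72 h in medium with 10% FBS. XTT plus electron-coupling reagent added, 4 h at 37°C, absorbance read at 492 nm. Percent of control growth uses mean absorbance (n = 3). The 50% value is taken from the linear portion of the curve.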

[5] = Antiproliferative activity against human H1299 cells after 72 hrs by XTT assay; format: functional, cell-based; settings: NCI-H1299, 72 h; outline: as §2
[6] = Antiproliferative activity against human HuH7 cells after 72 hrs by XTT assay; format: functional, cell-based; settings: Huh-7, 72 h; outline: as §2
MRC5 = assay: Antiproliferative activity against human MRC5 cells after 72 hrs by XTT assay; format: cell-based; settings: MRC5, 72 h; outline: as §2
[7] = Selectivity index, ratio of IC50 for human MRC5 cells to IC50 for human H1299 cells; format: functional
[8] = biological target: T1, DNA topoisomerase 1 (Homo sapiens) (UniProt P11387); assay: Inhibition of human DNA topoisomerase 1-mediated relaxation of supercoiled pBR322 DNA at 100 uM after 30 mins by ethidium bromide staining based agarose gel electrophoresis
T1 sequence (whole entry): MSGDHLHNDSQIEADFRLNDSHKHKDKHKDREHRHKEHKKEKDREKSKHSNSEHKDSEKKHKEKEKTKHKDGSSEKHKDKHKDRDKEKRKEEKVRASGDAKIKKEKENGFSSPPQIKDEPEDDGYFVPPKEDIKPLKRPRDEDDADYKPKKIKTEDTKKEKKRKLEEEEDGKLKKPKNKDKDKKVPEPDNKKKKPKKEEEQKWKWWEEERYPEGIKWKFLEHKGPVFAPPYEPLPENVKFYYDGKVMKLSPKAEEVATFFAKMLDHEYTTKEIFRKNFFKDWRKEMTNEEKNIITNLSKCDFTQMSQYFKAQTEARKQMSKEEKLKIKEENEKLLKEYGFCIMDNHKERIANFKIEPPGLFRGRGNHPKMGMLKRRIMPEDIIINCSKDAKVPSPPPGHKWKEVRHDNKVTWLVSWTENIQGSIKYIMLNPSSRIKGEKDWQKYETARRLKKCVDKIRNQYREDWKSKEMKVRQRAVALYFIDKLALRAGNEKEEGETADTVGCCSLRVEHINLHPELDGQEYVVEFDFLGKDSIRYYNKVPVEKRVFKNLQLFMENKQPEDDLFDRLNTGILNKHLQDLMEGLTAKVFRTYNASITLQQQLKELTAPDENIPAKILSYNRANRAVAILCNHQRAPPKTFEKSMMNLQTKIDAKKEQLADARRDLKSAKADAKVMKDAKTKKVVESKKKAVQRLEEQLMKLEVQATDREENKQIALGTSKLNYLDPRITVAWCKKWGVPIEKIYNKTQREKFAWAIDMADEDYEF
Outline: (§3)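 Human topo I or topo II (2 units) was reacted with 0.2 μg supercoiled pBR322 in 20 μl Tris-HCl pH 7.5 containing KCl, DTT, EDTA, MgCl2 and BSA, with DMSO held at 0.5%, for 30 min at 37°C. The reaction was stopped with SDS. Samples were run on 1% agarose in Tris-acetate/EDTA at 1.5 V/cm for 2-3 h and stained with ethidium bromide. Relaxation was quantified by densitometry of the supercoiled band area.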

[9] = biological target: DNA topoisomerase 2-alpha (Homo sapiens) (UniProt P11388); assay: Inhibition of human DNA topoisomerase 2-mediated relaxation of supercoiled pBR322 DNA at 100 uM after 30 mins by ethidium bromide staining based agarose gel electrophoresis; outline: as §3
[10] = Cell cycle arrest in human HuH7 cells assessed as accumulation at G1 phase at 5 uM for 24 hrs by propidium iodide staining based flow cytometry (reference value: 62.1 +/- 1.4%); format: functional; settings: Huh-7
[11] = Cell cycle arrest in human HuH7 cells assessed as accumulation at G1 phase at 10 uM for 24 hrs by propidium iodide staining based flow cytometry (reference value: 62.1 +/- 1.4%); format: functional; settings: Huh-7
[12] = Cell cycle arrest in human HuH7 cells assessed as accumulation at G2/M phase at 1 uM for 24 hrs by propidium iodide staining based flow cytometry (reference value: 25.2 +/- 3.5%); format: functional; settings: Huh-7
[13] = Cell cycle arrest in human HuH7 cells assessed as accumulation at G2/M phase at 5 uM for 24 hrs by propidium iodide staining based flow cytometry (reference value: 25.2 +/- 3.5%); format: functional; settings: Huh-7
Huh-7 [14] = assay: Induction of apoptosis in human HuH7 cells assessed as cell shrinkage at 5 uM after 24 hrs by light microscopy; format: functional, cell-based
[15] = Downregulation of cyclin A expression in human HuH7 cells at 1 to 10 uM after 24 hrs by immunoblot analysis; format: functional, cell-based; settings: Huh-7; outline: as §1
[16] = Downregulation of cyclin B1 expression in human HuH7 cells at 1 to 10 uM after 24 hrs by immunoblot analysis; format: functional, cell-based; settings: Huh-7; outline: as §1
[17] = Induction of apoptosis in human HuH7 cells assessed as upregulation of activated caspase 3 at 1 to 10 uM after 24 hrs by Western blot analysis; format: functional, cell-based; settings: Huh-7; outline: as §1

Chain of RAC-beta serine/threonine-protein kinase (Homo sapiens) (P31751 whole entry): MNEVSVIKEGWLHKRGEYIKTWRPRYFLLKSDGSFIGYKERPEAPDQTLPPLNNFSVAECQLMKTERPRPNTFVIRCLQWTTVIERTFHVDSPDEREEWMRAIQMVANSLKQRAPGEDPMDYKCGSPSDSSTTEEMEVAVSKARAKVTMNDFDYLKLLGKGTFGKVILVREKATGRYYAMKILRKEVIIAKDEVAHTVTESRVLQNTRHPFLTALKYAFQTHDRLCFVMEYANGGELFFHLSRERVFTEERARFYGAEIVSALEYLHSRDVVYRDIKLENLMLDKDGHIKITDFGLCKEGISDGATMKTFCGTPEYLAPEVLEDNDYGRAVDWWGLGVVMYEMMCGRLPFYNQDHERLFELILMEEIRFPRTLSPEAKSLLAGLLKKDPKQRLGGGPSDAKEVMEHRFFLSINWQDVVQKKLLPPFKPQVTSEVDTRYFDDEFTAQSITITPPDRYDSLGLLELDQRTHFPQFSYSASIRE
Chain of DNA topoisomerase 2-alpha (Homo sapiens) (P11388 whole entry): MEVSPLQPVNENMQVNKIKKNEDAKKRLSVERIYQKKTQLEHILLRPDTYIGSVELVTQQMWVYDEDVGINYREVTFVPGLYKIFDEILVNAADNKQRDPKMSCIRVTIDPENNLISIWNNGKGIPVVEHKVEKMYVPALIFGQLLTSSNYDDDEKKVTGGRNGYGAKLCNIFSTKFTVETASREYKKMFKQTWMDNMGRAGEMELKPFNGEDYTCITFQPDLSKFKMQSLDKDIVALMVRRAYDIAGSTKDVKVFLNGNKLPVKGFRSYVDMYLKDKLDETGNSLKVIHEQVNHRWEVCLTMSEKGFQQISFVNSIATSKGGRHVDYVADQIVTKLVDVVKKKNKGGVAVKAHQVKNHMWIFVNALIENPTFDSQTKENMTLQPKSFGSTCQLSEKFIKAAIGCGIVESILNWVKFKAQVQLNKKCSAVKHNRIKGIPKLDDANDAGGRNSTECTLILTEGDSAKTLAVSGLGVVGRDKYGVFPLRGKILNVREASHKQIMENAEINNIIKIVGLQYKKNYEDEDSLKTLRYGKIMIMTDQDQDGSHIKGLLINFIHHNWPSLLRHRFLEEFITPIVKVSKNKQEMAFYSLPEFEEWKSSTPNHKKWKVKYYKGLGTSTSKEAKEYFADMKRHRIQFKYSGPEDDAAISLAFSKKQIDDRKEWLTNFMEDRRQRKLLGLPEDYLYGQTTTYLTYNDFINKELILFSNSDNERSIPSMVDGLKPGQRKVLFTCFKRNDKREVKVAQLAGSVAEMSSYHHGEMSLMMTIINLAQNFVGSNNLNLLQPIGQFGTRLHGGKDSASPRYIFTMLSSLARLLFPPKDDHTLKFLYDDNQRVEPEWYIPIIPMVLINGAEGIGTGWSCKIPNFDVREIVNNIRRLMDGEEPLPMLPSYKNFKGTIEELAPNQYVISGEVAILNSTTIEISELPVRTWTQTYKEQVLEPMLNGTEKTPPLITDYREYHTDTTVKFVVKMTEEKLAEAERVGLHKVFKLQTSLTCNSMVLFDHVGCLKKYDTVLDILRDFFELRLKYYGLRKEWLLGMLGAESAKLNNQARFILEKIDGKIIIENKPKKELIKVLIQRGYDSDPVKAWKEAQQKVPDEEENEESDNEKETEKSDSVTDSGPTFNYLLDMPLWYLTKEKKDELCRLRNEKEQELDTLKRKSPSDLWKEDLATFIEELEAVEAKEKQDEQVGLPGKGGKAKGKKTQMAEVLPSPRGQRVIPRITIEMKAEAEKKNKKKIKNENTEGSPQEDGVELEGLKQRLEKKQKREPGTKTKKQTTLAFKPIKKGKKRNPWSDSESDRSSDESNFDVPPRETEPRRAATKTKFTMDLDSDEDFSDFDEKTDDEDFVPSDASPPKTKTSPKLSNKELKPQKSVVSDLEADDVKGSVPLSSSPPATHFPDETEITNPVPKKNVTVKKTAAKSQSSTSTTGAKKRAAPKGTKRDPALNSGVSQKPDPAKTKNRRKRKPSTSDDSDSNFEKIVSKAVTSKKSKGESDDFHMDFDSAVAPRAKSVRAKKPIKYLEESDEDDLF

inhibition [4]: Active | Activity (Escherichia coli): Active | pIC50 (MDA-MB-231): 6.06 | topoisomerase 1 inhibition (active/inactive) [8]: Active | inhibition call (active/not active) [9]: Active
Compound: CN(C)CCCNC(=O)c1cccc2nc3c(nc12)-c1ccccc1/C3=N\OCCCN(C)C.Cl
Activity [1]: Dose-dependent effect | Activity [2]: Dose-dependent effect | Activity (Huh-7 [3]): Dose-dependent effect | pIC50 [5]: 5.24 | pIC50 [6]: 6.19 | pIC50 (MRC5): 4.50 | Ratio IC50 [7]: 5.45 | Activity [10]: 35.1% | Activity [11]: 30.4% | Activity [12]: 19.3% | Activity [13]: 22.9% | Activity (Huh-7 [14]): Active | Activity [15]: Active | Activity [16]: Active | Activity [17]: Dose-dependent effect
